Reference: ChEMBL document CHEMBL4145576, “Isolation, Synthesis, and Antisepsis Effects of a C-Methylcoumarinochromone Isolated from Abronia nana Cell Culture” (J Nat Prod, 2018)
The source made the active and inactive calls.

Columns and labels:
[1] = biological target: T1, High mobility group protein B1 (Homo sapiens) (UniProt P09429); test: Inhibition of LPS-induced HMGB1 release in HUVEC at > 0.2 uM pretreated with bacterial LPS for 16 hrs followed by compound treatment measured after 6 hrs by ELISA; format: cell-based
T1 sequence (whole entry): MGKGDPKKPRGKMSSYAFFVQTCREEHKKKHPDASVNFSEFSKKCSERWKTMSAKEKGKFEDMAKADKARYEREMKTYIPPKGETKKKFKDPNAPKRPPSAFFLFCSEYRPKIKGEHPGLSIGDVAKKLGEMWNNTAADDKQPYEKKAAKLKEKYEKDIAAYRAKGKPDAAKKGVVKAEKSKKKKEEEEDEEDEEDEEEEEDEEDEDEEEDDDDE

HUVEC [2] = test: Effect on HMGB1 release in HUVEC at > 0.2 uM after 6 hrs by ELISA; format: ADME, cell-based; settings: human
Mus musculus [3] = test: Antisepsis activity in C57BL/6 mouse assessed as inhibition of CLP-induced mortality at 56 ug/kg, iv administered twice daily at 12 and 50 hrs post CLP measured every 6 hrs post CLP for 150 hrs (reference value: 40%); format: functional; settings: C57BL/6, iv
Mus musculus [4] = test: Antisepsis activity in C57BL/6 mouse assessed as inhibition of CLP-induced HMGB1 release in serum at 28 to 56 ug/kg, iv administered 12 hrs post CLP challenge by ELISA; format: functional, organism-based
How it was run: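 Male C57BL/6 mice underwent CLP and received compound iv (28 or 56 μg/kg) 12 h later; n = 5. Mice killed 24 h after CLP. Serum HMGB1 measured by ELISA.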

[5] = biological target: T1, High mobility group protein B1 (Homo sapiens); test: Inhibition of HMGB1-induced TLR2 expression level in HUVEC at 0.1 to 1 uM after 6 hrs by ELISA; format: cell-based
How it was run: (§1)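 Confluent HUVECs activated with HMGB1 (1 μg/mL, 16 h), then incubated with compound for 6 h. Surface TLR2, TLR4 and RAGE determined by cell-based ELISA with specific antibodies.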

[6] = biological target: T1, High mobility group protein B1 (Homo sapiens); test: Inhibition of HMGB1-induced TLR4 expression level in HUVEC at 0.1 to 1 uM after 6 hrs by ELISA; format: cell-based; how it was run: as §1
[7] = biological target: T1, High mobility group protein B1 (Homo sapiens); test: Inhibition of HMGB1-induced RAGE expression level in HUVEC at 0.1 to 1 uM after 6 hrs by ELISA; format: cell-based; how it was run: as §1
HUVEC [8] = test: Cytotoxicity against HUVEC assessed as reduction in cell viability up to 5 uM after 48 hrs by MTT assay; format: cell-based; settings: human
How it was run: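 HUVECs (passage 3–5; 5 × 10^3 cells/well) seeded for 24 h, then exposed to compound for 48 h. MTT (1 mg/mL) added for 4 h. Formazan dissolved in DMSO and read at 540 nm.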

HUVEC [9] = test: Effect on barrier integrity in HUVEC at 1 uM after 6 hrs by spectrophotometric method; format: ADME, cell-based; settings: human
How it was run: (§2)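 HUVECs (5 × 10^4 cells/well) grown 3 days on 3 μm Transwells to confluence. Monolayers exposed to LPS (100 ng/mL, 4 h) or HMGB1 (1 μg/mL, 16 h), or left unstimulated, then treated with compound for 6 h. Flux of albumin-bound Evans blue measured spectrophotometrically.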

Lipopolysaccharide (LPS) = test: Inhibition of bacterial LPS-mediated disruption of barrier integrity in HUVEC by measuring flux of albumin-bound evans blue after 6 hrs by spectrophotometric method; format: cell-based; settings: Bacteria; how it was run: as §2
[10] = biological target: T1, High mobility group protein B1 (Homo sapiens); test: Inhibition of HMGB1-mediated disruption of barrier integrity in HUVEC by measuring flux of albumin-bound evans blue after 6 hrs by spectrophotometric method; format: cell-based; how it was run: as §2
Mus musculus [11] = test: Antisepsis activity in C57BL/6 mouse assessed as inhibition of HMGB1-induced vascular hyperpermeability by measuring amount of evans blue in the peritoneal washings at 28 to 56 ug/kg, iv pretreated with HMGB1 for 16 hrs followed by compound treatment measured after 6 hrs […]; format: functional, organism-based
How it was run: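 Mice given iv HMGB1 (2 μg/mouse) for 16 h, then compound (28 or 56 μg/kg) for 6 h. 1% Evans blue in saline injected iv; mice killed 30 min later. Peritoneal washings (5 mL saline) centrifuged at 200g for 10 min and read at 650 nm. Dye leak read from a standard curve as μg/mouse; n = 5.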

[12] = biological target: T1, High mobility group protein B1 (Homo sapiens); test: Inhibition of HMGB1-mediated p38 MAPK phosphorylation in HUVEC at 0.1 to 1 uM after 6 hrs by ELISA; format: cell-based
How it was run: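 HUVECs activated with HMGB1 (1 μg/mL, 16 h), then treated with compound for 6 h. Phospho-p38 MAPK measured by ELISA kit.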

Mus musculus [13] = test: Antisepsis activity in C57BL/6 mouse CLP surgery model assessed as reduction in bacterial burden in peritoneal lavage fluid at 28 to 56 ug/kg, iv measured after 24 hrs; format: functional, organism-based
How it was run: (§3)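 Male C57BL/6 mice (27 g) underwent CLP: cecum ligated 5 mm from tip and punctured once with a 22-gauge needle. Peritoneal lavage fluid and blood collected 24 h after CLP and centrifuged. Diluted samples plated on 5% sheep blood agar at 37 °C for 24 h, then CFUs counted; n = 10.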

Mus musculus [14] = test: Antisepsis activity in C57BL/6 mouse CLP surgery model assessed as reduction in bacterial burden in blood at 28 to 56 ug/kg, iv measured after 24 hrs; format: functional, organism-based; how it was run: as §3
[15] = biological target: T1, High mobility group protein B1 (Homo sapiens); test: Inhibition of HMGB1-mediated VCAM-1 expression level in HUVEC at 0.1 to 1 uM after 6 hrs by ELISA; format: cell-based
How it was run: (§4)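 Confluent HUVECs treated with HMGB1 (1 μg/mL, 16 h), then compound (0–1 μM) for 6 h. Cells fixed in 1% paraformaldehyde and probed with anti-VCAM-1, ICAM-1 or E-selectin (1:50, 1 h, 37 °C). Peroxidase anti-mouse IgG (1:2000) added, developed with o-phenylenediamine, read at 490 nm.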

[16] = biological target: T1, High mobility group protein B1 (Homo sapiens); test: Inhibition of HMGB1-mediated ICAM-1 expression level in HUVEC at 0.1 to 1 uM after 6 hrs by ELISA; format: cell-based; how it was run: as §4
[17] = biological target: T1, High mobility group protein B1 (Homo sapiens); test: Inhibition of HMGB1-mediated E-selectin expression level in HUVEC at 0.1 to 1 uM after 6 hrs by ELISA; format: cell-based; how it was run: as §4
[18] = biological target: T1, High mobility group protein B1 (Homo sapiens); test: Inhibition of HMGB1-mediated human neutrophil adhesion in HUVEC after 6 hrs by ELISA; format: cell-based
How it was run: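 HUVEC monolayers treated with HMGB1 (1 μg/mL, 16 h), then compound (0–1 μM) for 6 h. Human neutrophils (1.5 × 10^6 cells/mL) labelled with Vybrant DiD dye and added to the washed monolayers. Adhesion measured by fluorescence.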

[19] = biological target: T1, High mobility group protein B1 (Homo sapiens); test: Inhibition of HMGB1-mediated human neutrophil migration in HUVEC after 6 hrs by crystal violet staining based microscopy; format: cell-based
How it was run: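 HUVECs (6 × 10^4 cells/well) grown 3 days on 8 μm Transwells, then treated with HMGB1 (1 μg/mL, 16 h) and compound for 6 h before cells added to the upper chamber. Migrated cells fixed in 8% glutaraldehyde and stained with 0.25% crystal violet. Nine 200× fields per well counted; run in duplicate; migration index.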

Mus musculus [20] = test: Antisepsis activity in C57BL/6 mouse CLP surgery model assessed as inhibition of HMGB1-induced leukocyte migration into peritoneal cavity at 28 to 56 ug/kg, iv; format: functional, organism-based
How it was run: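 Mice given HMGB1 (2 μg/mouse) iv for 16 h, then compound (28 or 56 μg/kg) for 6 h. Peritoneal cavity washed with 5 mL saline after 6 h. Fluid diluted in Türk's solution (0.01% crystal violet, 3% acetic acid). Leukocytes counted by light microscopy.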

Mus musculus [21] = test: Antisepsis activity in C57BL/6 mouse assessed as inhibition of CLP-induced death at 56 ug/kg, iv measured 12 hrs post CLP; format: functional, organism-based
Mus musculus [22] = test: Antisepsis activity in C57BL/6 mouse assessed as inhibition of CLP-induced ALT level in plasma at 28 to 56 ug/kg, iv at 12 and 50 hrs post CLP surgery; format: functional, organism-based
How it was run: (§5)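 Male C57BL/6 mice underwent CLP and received compound iv (28 or 56 μg/kg) at 12 and 50 h after CLP. Animals bled out. AST, ALT, BUN, creatinine and LDH measured in plasma/serum with biochemical kits. IL-1β, IL-6, IL-10, MCP-1 and TNF-α measured by ELISA. Means ± SD of five independent experiments.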

Mus musculus [23] = test: Antisepsis activity in C57BL/6 mouse assessed as inhibition of CLP-induced AST level in plasma at 28 to 56 ug/kg, iv at 12 and 50 hrs post CLP surgery; format: functional, organism-based; how it was run: as §5
Mus musculus [24] = test: Antisepsis activity in C57BL/6 mouse assessed as inhibition of CLP-induced creatinine level in plasma at 28 to 56 ug/kg, iv at 12 and 50 hrs post CLP surgery; format: functional, organism-based; how it was run: as §5
Mus musculus [25] = test: Antisepsis activity in C57BL/6 mouse assessed as inhibition of CLP-induced blood urea nitrogen level in plasma at 28 to 56 ug/kg, iv at 12 and 50 hrs post CLP surgery; format: functional, organism-based; how it was run: as §5
Mus musculus [26] = test: Antisepsis activity in C57BL/6 mouse assessed as inhibition of CLP-induced lactate dehydrogenase level in plasma at 28 to 56 ug/kg, iv at 12 and 50 hrs post CLP surgery; format: functional, organism-based; how it was run: as §5
Mus musculus [27] = test: Antisepsis activity in C57BL/6 mouse assessed as inhibition of CLP-induced IL-1beta level in blood at 28 to 56 ug/kg, iv at 12 and 50 hrs post CLP surgery by ELISA; format: functional, organism-based; how it was run: as §5
Mus musculus [28] = test: Antisepsis activity in C57BL/6 mouse assessed as inhibition of CLP-induced IL-6 level in blood at 28 to 56 ug/kg, iv at 12 and 50 hrs post CLP surgery by ELISA; format: functional, organism-based; how it was run: as §5
Mus musculus [29] = test: Antisepsis activity in C57BL/6 mouse assessed as inhibition of CLP-induced IL-10 level in blood at 28 to 56 ug/kg, iv at 12 and 50 hrs post CLP surgery by ELISA; format: functional, organism-based; how it was run: as §5
Mus musculus [30] = test: Antisepsis activity in C57BL/6 mouse assessed as inhibition of CLP-induced TNFalpha level in blood at 28 to 56 ug/kg, iv at 12 and 50 hrs post CLP surgery by ELISA; format: functional, organism-based; how it was run: as §5
Mus musculus [31] = test: Antisepsis activity in C57BL/6 mouse assessed as inhibition of CLP-induced MCP1 level in blood at 28 to 56 ug/kg, iv at 12 and 50 hrs post CLP surgery by ELISA; format: functional, organism-based; how it was run: as §5
Beta-secretase 1 = Beta-secretase 1 (Homo sapiens, UniProt P56817); test: Inhibition of recombinant human BACE1 using RhEVNLDAEFK-Quencher as substrate after 60 mins by fluorescence assay
Chain of Beta-secretase 1 (P56817 whole entry): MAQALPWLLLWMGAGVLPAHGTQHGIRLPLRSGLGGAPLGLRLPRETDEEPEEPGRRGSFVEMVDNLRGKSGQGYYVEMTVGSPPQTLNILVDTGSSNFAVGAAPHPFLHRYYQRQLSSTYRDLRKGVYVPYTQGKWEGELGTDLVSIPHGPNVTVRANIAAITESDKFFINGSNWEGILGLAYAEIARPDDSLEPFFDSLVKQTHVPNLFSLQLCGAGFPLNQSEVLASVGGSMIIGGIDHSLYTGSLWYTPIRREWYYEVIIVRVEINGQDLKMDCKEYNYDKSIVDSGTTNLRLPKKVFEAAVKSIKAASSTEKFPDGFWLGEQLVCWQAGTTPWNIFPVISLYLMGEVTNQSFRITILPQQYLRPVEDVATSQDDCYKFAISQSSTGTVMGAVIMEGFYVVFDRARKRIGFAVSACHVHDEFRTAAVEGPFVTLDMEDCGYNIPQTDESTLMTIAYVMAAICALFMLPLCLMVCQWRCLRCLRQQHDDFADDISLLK

Cc1c(O)cc2oc3oc4ccccc4c3c(=O)c2c1O
60%: mortality at 0.056 mg/kg (Mus musculus [3])
Non-Toxic: Activity (HUVEC [2]) | Activity (HUVEC [8]) | Activity (HUVEC [9])
inactive: inhibition (Mus musculus [21])
active: inhibition [1] | inhibition (Mus musculus [4]) | inhibition [5] | inhibition [6] | inhibition [7] | inhibition (Lipopolysaccharide (LPS)) Dose-dependent effect | inhibition [10] Dose-dependent effect | inhibition (Mus musculus [11]) | inhibition [12] | Activity (Mus musculus [13]) | Activity (Mus musculus [14]) | inhibition [15] | inhibition [16] | inhibition [17] | inhibition [18] Dose-dependent effect | inhibition [19] Dose-dependent effect | inhibition (Mus musculus [20]) | inhibition (Mus musculus [22]) | inhibition (Mus musculus [23]) | inhibition (Mus musculus [24]) | inhibition (Mus musculus [25]) | inhibition (Mus musculus [26]) | inhibition (Mus musculus [27]) | inhibition (Mus musculus [28]) | inhibition (Mus musculus [29]) | inhibition (Mus musculus [30]) | inhibition (Mus musculus [31])

Cc1c(O)cc2oc3c(c(=O)c2c1O)-c1ccc(O)cc1OC3O (stereo not drawn) [BOERAVINONE E]
5.6 µM: IC50 (Beta-secretase 1)
